# This is a sample that favours compounds with a hit; in the whole collection about 1.9% have one here.
# NPY-Y1 PAM-ag: potentiators or agonists of human neuropeptide Y receptor Y1 | P25929 | NPY-Y1 expressing cells, potentiator/agonist activation | activation, % at 3.6 µM | 220,000 compounds, 0.37% hits; in the data active = activation above about 33%, passing the limit was not always enough;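 note: cells stimulated with NPY at EC10 then isoproterenol at EC100; 0% = low agonist plus stimulus and 100% = saturating agonist plus stimulus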
# Target sequence (P25929 whole entry, looked up): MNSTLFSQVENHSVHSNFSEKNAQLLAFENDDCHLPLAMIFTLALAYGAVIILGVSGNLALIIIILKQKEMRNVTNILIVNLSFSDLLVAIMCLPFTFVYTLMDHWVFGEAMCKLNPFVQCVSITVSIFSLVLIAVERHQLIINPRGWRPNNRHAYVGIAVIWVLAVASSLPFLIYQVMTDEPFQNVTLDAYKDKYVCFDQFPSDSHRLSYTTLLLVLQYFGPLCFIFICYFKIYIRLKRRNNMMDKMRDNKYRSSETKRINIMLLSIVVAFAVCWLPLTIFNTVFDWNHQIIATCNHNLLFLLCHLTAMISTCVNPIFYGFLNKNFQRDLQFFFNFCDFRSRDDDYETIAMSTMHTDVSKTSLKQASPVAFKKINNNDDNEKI
# NPY-Y2 PAM-ag: human NPY-Y2 potentiation or agonism, primary screen; AID 1359; activation, % at 3.6 µM; 220,000 compounds, 0.45% hits; P49146; cells expressing NPY-Y2, potentiator/agonist read-out; in the data active = activation above about 27%;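 note: cells stimulated with NPY near EC25 plus isoproterenol at EC100; 0% = vehicle plus submaximal agonist and 100% = vehicle plus saturating agonist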
# Target sequence (P49146 whole entry, looked up): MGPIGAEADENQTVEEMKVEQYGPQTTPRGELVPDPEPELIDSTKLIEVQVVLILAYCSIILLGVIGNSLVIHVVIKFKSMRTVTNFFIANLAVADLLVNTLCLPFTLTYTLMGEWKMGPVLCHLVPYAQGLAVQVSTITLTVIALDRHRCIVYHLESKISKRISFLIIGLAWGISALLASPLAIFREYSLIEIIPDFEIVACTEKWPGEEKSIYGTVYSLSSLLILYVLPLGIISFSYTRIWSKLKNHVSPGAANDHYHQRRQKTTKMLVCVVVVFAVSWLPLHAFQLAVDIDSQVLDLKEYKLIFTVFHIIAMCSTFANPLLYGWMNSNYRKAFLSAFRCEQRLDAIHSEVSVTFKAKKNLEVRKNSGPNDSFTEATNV
# NPY Y2 blocker: antagonists of human neuropeptide Y receptor Y2 | NPY-Y2 expressing cells, antagonist mode | inhibition, % at 2.7 µM | 140,000 compounds, 0.99% hits; in the data active = inhibition above about 17%;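 note: 0% = vehicle with agonist challenge and 100% = reference antagonist with challenge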
# NPY-Y1 antag: blocks the human neuropeptide Y Y1 receptor; P25929; inhibition, % at 3.6 µM; 200,000 compounds, 1% hits; AID 1040; HEK293-CNG Y1 cells, membrane potential fluorescence; NPY at EC95, then isoproterenol;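 active = inhibition above the campaign mean inhibition of all tested compounds plus 3 SD, cut at about 20% in these data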;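 note: 0% = DMSO wells given NPY plus isoproterenol and 100% = isoproterenol alone without NPY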
#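 material = HEK293 cells with Y1 receptor plus CNG channel | also added = NPY 25 nM then isoproterenol 1 µM plus Ro 20-1724 25 µM | schedule = dye 3 h, compound 60 min room temperature, stimulation 45 min | measured by = membrane potential fluorescence | benchmarks = high control isoproterenol alone, low control NPY with isoproterenol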
# NPY-Y2 confirm: human NPY-Y2 potentiation or agonism, confirmation; AID 1539; 450 compounds, 20% hits; activation, % at 3.6 µM; cell-based NPY-Y2 potentiator/agonist assay; shares compounds with NPY-Y2 PAM-ag; in the data active = activation above about 33%
# NPY-Y1 potentiator: NPY-Y1 potentiation or agonism as NPY-Y2 counter-screen | AID 1651 | shares compounds with NPY-Y2 PAM-ag | Y1 HEK293-CNG cells, membrane potential fluorescence | activation, % at 3.6 µM | 450 compounds, 20% hits; in the data active = activation above about 45%;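 note: cells stimulated with submaximal NPY then isoproterenol with phosphodiesterase inhibitor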
# NPY-Y1 agonist 2: counter-screen for NPY-Y2 potentiators: agonists of human NPY-Y1 | shares compounds with NPY-Y2 PAM-ag | HEK293 Y1-CNGC, membrane potential fluorescence, agonism | activation, % at 3.6 µM | 450 compounds, 37% hits | AID 1702;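 active = activation above the mean of DMSO-only control wells plus 3 SD, cut at about 18% in these data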;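 note: cells stimulated with 1 µM isoproterenol plus the PDE inhibitor Ro 20-1724; 0% = isoproterenol with DMSO and no NPY and 100% = 40 nM NPY; Y1 agonists lower the membrane potential dye signal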
# CNGC inhibitor: blocks CNG channel activity, counter-screen for NPY-Y2 potentiators. shares compounds with NPY-Y2 PAM-ag. HEK293-CNG parental, isoproterenol cAMP, membrane potential fluorescence. inhibition, % at 3.6 µM. 450 compounds, 32% hits;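 active = inhibition above the control-well mean plus 3 SD of those wells, cut at about 22% in these data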;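 note: 0% = DMSO with isoproterenol and 100% = DMSO without isoproterenol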
# NPY-Y2 ag 2: activates human NPY-Y2 receptor in potentiator counter-screen | AID 1710 | shares compounds with NPY-Y2 PAM-ag | HEK293 Y2/CNGC cells, membrane potential fluorescence, agonist mode | 450 compounds, 56% hits | activation, % at 3.6 µM;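 active = activation above the mean of solvent-only control wells plus 3 SD, cut at about 10% in these data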;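 note: cells stimulated by isoproterenol with no NPY added so direct agonism is tested; 0% = DMSO with isoproterenol alone and 100% = NPY at EC100 plus isoproterenol; agonism lowers probe fluorescence through less cAMP and CNG channel opening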
# * hit, by the source's call; nt = no result shown.
SMILES,NPY-Y1 PAM-ag,NPY-Y2 PAM-ag,NPY Y2 blocker,NPY-Y1 antag,NPY-Y2 confirm,NPY-Y1 potentiator,NPY-Y1 agonist 2,CNGC inhibitor,NPY-Y2 ag 2
COC(=O)COc1ccc(S(=O)(=O)N2CCN(c3ccccc3F)CC2)cc1,21,36*,1,-6,35*,42,34*,25*,26*
COc1ccc(-c2csc(N3CCN(c4cc(C)nc5ccccc45)CC3)n2)cc1OC,-1,32*,nt,8,40*,39,16,33*,29*
Cc1ccc(C(=O)Nc2cc(Cl)ccc2N2CCCCC2)s1,-54,-23,13,10,nt,nt,nt,nt,nt
NNC(=O)c1cccc(S(=O)(=O)Nc2cccc(C(F)(F)F)c2)c1,20,2,nt,nt,nt,nt,nt,nt,nt
O=C1c2ccccc2-c2onc3ccc(NCCCn4ccnc4)c1c23,38,38*,34*,9,-3,-6,-11,-10,3
CC(=O)c1ccc(N2CCN(C(=S)Nc3ccc(Oc4ccccc4)cc3)CC2)cc1,12,39*,nt,-1,1,-20,-9,-4,11*
O=C(Nc1ccccn1)c1cccs1,-4,13,2,-2,nt,nt,nt,nt,nt
O=C(CN1CCN(Cc2ccc(Cl)cc2)CC1)N/N=C/c1cccc(F)c1,16,99*,nt,nt,-6,-6,-14,3,1
N#C/C(=N\Nc1ccc(Cl)cc1)C(=O)c1ccsc1,36,59*,nt,nt,13,-10,-5,-1,6
Fc1ccc(Nc2c(-c3ccco3)nc3ccccn23)cc1,-1,32*,6,7,30,31,18*,17,22*
CCCC(C)NC(=O)c1sc2nc3n(c(=O)c2c1C)CCC3 (stereo not given),-13,11,nt,2,nt,nt,nt,nt,nt
CCc1noc(C)c1C(=O)Nc1ncc(C)s1,25,32*,2,-1,-1,3,-1,2,-1
Cc1ccc(CN2CCSc3ccc(C(=O)NCc4cccnc4)cc32)cc1,-14,-4,nt,10,nt,nt,nt,nt,nt
C=C(C)CN(CC)C(=O)CC1C(=O)NCCN1CC(C)(C)C (stereo not given),17,51*,nt,nt,1,11,-1,2,6
CN(C)S(=O)(=O)c1cccc(NC(=O)COC(=O)CNC(=O)c2ccccc2F)c1,2,-17,nt,nt,nt,nt,nt,nt,nt
CC(NC(=O)c1ccc(OC2CCN(C(=O)c3cccnc3)CC2)cc1)C1CC1 (stereo not given),-10,-13,nt,2,nt,nt,nt,nt,nt
CC1(C)C=C(c2ccc(O)cc2)CC(C)(C)N1,23,36*,0,-2,0,-1,-11,2,6
COC(=O)c1sccc1NS(=O)(=O)c1ccc(OC)cc1,-35,31*,0,4,-5,-8,-8,-9,5
CC(=O)OCC1O[C@@H](O[C@@H]2C[C@H]3C(C)(C)[C@H](OC(C)=O)CC[C@]3(C)[C@H]3CC[C@]45C[C@]4(CC[C@H]5[C@@H](C)C[C@@H](O)[C@H](O)C(C)(C)O)[C@@]32C)[C@H](O)[C@@H](O)[C@@H]1O (stereo not given in full),31,35*,0,-10,32,31,39*,26*,35*
COc1ccc(N2CCN(S(=O)(=O)c3ccc(OC)cc3)CC2)cc1,-11,2,0,5,nt,nt,nt,nt,nt
CCOC(=O)Cn1c(=O)oc2cc(S(=O)(=O)NCCc3ccc(C)cc3)ccc21,-10,-13,13,3,nt,nt,nt,nt,nt
Cc1ccc(NC(=O)CCC(=O)N/N=C/C=C/c2ccccc2)cc1,10,19,1,3,nt,nt,nt,nt,nt
O=C(Nc1ccc(S(=O)(=O)Nc2ncccn2)cc1)c1ccc(Br)s1,12,28*,1,0,3,5,10,7,9
Cc1[nH]c2ccccc2c1/C=N/NC(=O)c1cccc(S(=O)(=O)Nc2cccc(C(F)(F)F)c2)c1,39,42*,nt,-3,41*,60*,46*,35*,40*
Cc1cc(CN(C)C(=O)c2cc(COc3ccc4ncccc4c3)on2)on1,-8,38*,nt,-3,-6,-44,-28,-12,-11
SMILES,NPY-Y1 PAM-ag,NPY-Y2 PAM-ag,NPY Y2 blocker,NPY-Y1 antag,NPY-Y2 confirm,NPY-Y1 potentiator,NPY-Y1 agonist 2,CNGC inhibitor,NPY-Y2 ag 2
COc1cccc(CN2CCN(S(=O)(=O)c3ccc(Br)cc3)CC2)c1,-21,-3,5,0,nt,nt,nt,nt,nt
COc1cc(NC(=O)c2cc3ccccc3cc2O)c(OC)cc1Cl,31,58*,nt,nt,21,-8,-13,4,12*
O=C1C2C(c3ccccc3)C=CC(c3ccccc3)C2C(=O)N1c1ccccn1 (stereo not given),16,-7,2,0,nt,nt,nt,nt,nt
O=C(NCC1CCCO1)c1onc(CSc2ccccc2)c1C(=O)O (stereo not given),15,-11,2,4,nt,nt,nt,nt,nt
COc1ccc2c(c1)C(=NN)c1cc(OC)ccc1-2,17,4,0,-9,nt,nt,nt,nt,nt
Fc1ccc2c(c1)/C(=N/Nc1ccccn1)CCS2,-4,30*,nt,1,10,16,27*,17,22*
CCN(CC)S(=O)(=O)c1ccc2[nH]cc(C(=O)NCCC3=CCCCC3)c(=O)c2c1,36,34*,-4,-11,19,13,13,14,23*
COC(=O)c1ccc(CSc2nc3c(c(=O)n2-c2ccccc2)SCC3)o1,-14,-6,4,1,nt,nt,nt,nt,nt
Cc1ccc(Cl)cc1NC(=O)COC(=O)c1ccccc1O,-11,-2,nt,nt,nt,nt,nt,nt,nt
Cc1cc(C(=O)NNc2ccc(F)cc2)no1,5,12,nt,nt,nt,nt,nt,nt,nt
CNC(=O)c1cc(NC(=O)CCn2nc(-c3ccc(C)cc3)c3ccccc3c2=O)ccc1OC,0,3,nt,nt,nt,nt,nt,nt,nt
C/C(CC(=O)Nc1ccc(F)cc1)=N\NC(=O)COc1ccccc1,-10,4,0,6,nt,nt,nt,nt,nt
N#Cc1nc(-c2ccc(Cl)cc2)oc1NCC1CCCO1 (stereo not given),-3,2,nt,0,nt,nt,nt,nt,nt
CC(=O)N1CCN(c2nc(CC(C)C)c3c(c2C#N)CCC3)CC1,7,-25,2,4,nt,nt,nt,nt,nt
Cc1ccc(O)c(-c2cc(-c3ccccc3[N+](=O)[O-])[nH]n2)c1,31,35*,-7,-12,34*,38,36*,33*,35*
COc1ccc(NC(=O)CCCc2c[nH]c3ccccc23)cc1OC,-6,-3,1,1,nt,nt,nt,nt,nt
CC(c1ccccn1)N(Cc1ccco1)C(=S)Nc1cccc(F)c1 (stereo not given),6,1,nt,-1,nt,nt,nt,nt,nt
CCn1[nH]c(=O)c(=Nc2c(C)n(C)n(-c3ccccc3)c2=O)cc1-c1ccc(Cl)cc1,53,41*,1,-7,38*,60*,43*,53*,30*

# Screening results (PubChem BioAssay)
